# Assay results as given in ChEMBL document CHEMBL1146621, “Antiplatelet activity of benzylisoquinoline derivatives oxidized by cerium(IV) ammonium nitrate” (Bioorg Med Chem Lett, 2003).
# Assays:
# Format in all cases: functional
# [1] = In vitro inhibition of Arachidonic acid (100 uM) induced platelet aggregatory activity.
# [2] = In vitro inhibition of Collagen (10 ug/mL) induced platelet aggregatory activity
# Outline: (§1)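 Platelets were preincubated with test agent or vehicle (DMSO 0.5%) at 37 °C for 3 min before the inducer was added, and aggregation was then followed. Aspirin served as the positive control. IC50 values are reported as means ± SE (n=3).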
# [3] = Percentage inhibition against platelet activating factor (2 ng/mL) induced platelet aggregatory activity
# [4] = Percentage inhibition against thrombin induced platelet aggregatory activity; set-up: concentration or dose not given beside the values
# [5] = Inhibitory concentration required against Arachidonic acid (100 uM) induced platelet aggregatory activity; outline: as §1
# [6] = In vitro inhibition of Collagen (10 ug/mL) induced platelet aggregatory activity.
# [7] = Percentage inhibition against Platelet activating factor (2 ng/mL) induced platelet aggregatory activity
SMILES,IC50 [5],IC50 [6],IC50 [7],Inhibition [1],Inhibition [2],Inhibition [3],Inhibition [4]
COc1cc2c(cc1OC)C(C(=O)c1ccccc1OC)=NCC2,–,–,–,21%,18%,26%,8%
COc1ccc(Cc2nccc3cc(OC)c(OC)cc23)cc1,59.2 µM,36.7 µM,–,–,–,52%,26%
COc1cc2ccnc(C(=O)c3cccc(Br)c3)c2cc1OC,–,69 µM,85 µM,35%,–,–,5%
COc1cc2c(cc1OC)C(C(=O)c1cccc(Cl)c1)=NCC2,–,–,–,25%,35%,32%,3%
COc1cc2c(cc1OC)C(C(=O)c1ccc(Cl)cc1)=NCC2,–,66.1 µM,–,48%,–,22%,18%
COc1cc2ccnc(C(=O)c3ccccc3OC)c2cc1OC,–,–,–,50%,39%,35%,1%
COc1cc2ccnc(C(=O)c3ccccc3Cl)c2cc1OC,77.1 µM,52.1 µM,82 µM,–,–,–,30%
COc1ccc(C(=O)C2=NCCc3cc(OC)c(OC)cc32)cc1,–,87 µM,–,19%,–,41%,10%
COc1ccc(C(=O)c2nccc3cc(OC)c(OC)cc23)cc1,–,97 µM,64.7 µM,20%,–,–,4%
COc1cccc(Cc2nccc3cc(OC)c(OC)cc23)c1,–,–,–,39%,46%,12%,5%
COc1cc2ccnc(C(=O)c3ccc(Br)cc3)c2cc1OC,–,–,–,22%,36%,44%,5%
COc1ccc(C(O)c2nccc3cc(OC)c(OC)cc23)cc1 (stereo unspecified),–,58.9 µM,–,44%,–,18%,9%
COc1cc2ccnc(C(=O)c3ccc(Cl)cc3)c2cc1OC,–,89.2 µM,–,11%,–,–,9%
COc1cc2ccnc(Cc3cccc(Br)c3)c2cc1OC,68.8 µM,48.9 µM,–,–,–,23%,8%
COc1cc2ccnc(Cc3ccc(Br)cc3)c2cc1OC,94 µM,55.6 µM,–,–,–,8%,11%
COc1cc2c(cc1OC)C(C(=O)c1cccc(Br)c1)=NCC2,–,74.5 µM,75.8 µM,23%,–,–,4%
COc1cc2ccnc(Cc3ccc(Cl)cc3)c2cc1OC,51.3 µM,32.7 µM,–,–,–,26%,28%
COc1cccc(C(=O)C2=NCCc3cc(OC)c(OC)cc32)c1,–,–,–,48%,31%,15%,14%
COc1cc2c(cc1OC)C(C(=O)c1ccc(Br)cc1)=NCC2,–,–,–,6%,20%,10%,4%

# The remaining molecules from weak to strong by IC50 [6], led by results:
IC50 [5],IC50 [6],IC50 [7],SMILES,Inhibition [1],Inhibition [2],Inhibition [3],Inhibition [4]
–,99.2 µM,–,COc1cc2ccnc(Cc3ccccc3Br)c2cc1OC,46%,–,8%,7%
–,88.1 µM,–,COc1cc2c(cc1OC)C(C(=O)c1ccccc1Cl)=NCC2,27%,–,20%,9%
–,77.3 µM,–,COc1cc2ccnc(C(=O)c3ccccc3Br)c2cc1OC,49%,–,25%,6%
90.2 µM,73.6 µM,–,COc1cc2ccnc(Cc3cccc(Cl)c3)c2cc1OC,–,–,11%,18%
–,72.6 µM,–,COc1cc2ccnc(C(=O)c3cccc(Cl)c3)c2cc1OC,35%,–,47%,4%
–,72.3 µM,–,COc1cc2ccnc(Cc3ccccc3Cl)c2cc1OC,34%,–,13%,8%
66.2 µM,51.2 µM,–,COc1ccccc1Cc1nccc2cc(OC)c(OC)cc12,–,–,20%,8%
37.7 µM,39.1 µM,73 µM,COc1cccc(C(=O)c2nccc3cc(OC)c(OC)cc23)c1,–,–,–,46%
34.6 µM,34.9 µM,–,CC(=O)Oc1ccccc1C(=O)O [ASPIRIN],–,–,2%,81%
